Data as given in ChEMBL document CHEMBL1287652, “QSAR modeling, synthesis and bioassay of diverse leukemia RPMI-8226 cell line active agents” (2010).

Columns and labels:
Type in all cases: functional
OVCAR-4 = assay: Antitumor activity against human OVCAR4 cells at 10 uM after 48 hrs by sulforhodamine B assay relative to control; settings: OVCAR-4, 48 h, values are per cent of control
In short: (§1)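 NCI panel lines were grown in RPMI-1640 with 5% FBS and 2 mM L-glutamine and seeded at 5000–40,000 cells/well according to doubling time. After 24 h at 37 °C, 5% CO2, one dose from a DMSO stock was added for 48 h. Cells were TCA-fixed (10% final adherent, 16% suspension), SRB-stained and read at 515 nm. Percent growth is relative to untreated control.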

SK-MEL-2 = assay: Antitumor activity against human SK-MEL-2 cells at 10 uM after 48 hrs by sulforhodamine B assay relative to control; settings: SK-MEL-2, 48 h, values are per cent of control; in short: as §1
OVCAR-5 = assay: Antitumor activity against human OVCAR5 cells at 10 uM after 48 hrs by sulforhodamine B assay relative to control; settings: OVCAR-5, 48 h, values are per cent of control; in short: as §1
NCI-H460 = assay: Antitumor activity against human NCI-H460 cells at 10 uM after 48 hrs by sulforhodamine B assay relative to control; settings: NCI-H460, 48 h, values are per cent of control; in short: as §1
OVCAR-3 = assay: Antitumor activity against human OVCAR-3 cells at 10 uM after 48 hrs by sulforhodamine B assay relative to control; settings: OVCAR-3, 48 h, values are per cent of control; in short: as §1
MDA-MB-468 = assay: Antitumor activity against human MDA-MB-468 cells at 10 uM after 48 hrs by sulforhodamine B assay relative to control; settings: MDA-MB-468, 48 h, values are per cent of control; in short: as §1
T47D = assay: Antitumor activity against human T47D cells at 10 uM after 48 hrs by sulforhodamine B assay relative to control; settings: values are per cent of control
In short: (§2)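 NCI panel line grown in RPMI-1640 with 5% FBS and 2 mM L-glutamine, plated at 5000–40,000 cells/well, 24 h preincubation. Single final 10 µM from DMSO stock, 48 h at 37 °C, 5% CO2. TCA fixation (10% adherent, 16% suspension), SRB stain, absorbance 515 nm. Percent growth relative to untreated control.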

SNB-75 = assay: Antitumor activity against human SNB75 cells at 10 uM after 48 hrs by sulforhodamine B assay relative to control; settings: SNB-75, 48 h, values are per cent of control; in short: as §1
NCI-H522 = assay: Antitumor activity against human NCI-H522 cells at 10 uM after 48 hrs by sulforhodamine B assay relative to control; settings: NCI-H522, 48 h, values are per cent of control; in short: as §1
UO-31 = assay: Antitumor activity against human UO31 cells at 10 uM after 48 hrs by sulforhodamine B assay relative to control; settings: UO-31, 48 h, values are per cent of control; in short: as §2
SF-268 = assay: Antitumor activity against human SF268 cells at 10 uM after 48 hrs by sulforhodamine B assay relative to control; settings: SF-268, 48 h, values are per cent of control; in short: as §1
A498 = assay: Antitumor activity against human A498 cells at 10 uM after 48 hrs by sulforhodamine B assay relative to control; settings: A498, 48 h, values are per cent of control
In short: (§3)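 Single-dose screen in a 55-line panel. Cells in RPMI-1640 with 5% FBS and 2 mM glutamine were preincubated for 24 h, then exposed to compound (DMSO stock diluted in medium) for 48 h at 37 °C with 5% CO2. Cells were fixed with cold TCA, stained with 0.4% SRB in 1% acetic acid, and dye was solubilized in 10 mM Tris base and read at 515 nm. Growth is given as percent of untreated control.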

U-251 = assay: Antitumor activity against human U251 cells at 10 uM after 48 hrs by sulforhodamine B assay relative to control; settings: U-251, 48 h, values are per cent of control; in short: as §2
MCF7 = assay: Antitumor activity against human MCF7 cells at 10 uM after 48 hrs by sulforhodamine B assay relative to control; settings: MCF7, 48 h, values are per cent of control; in short: as §3
SK-MEL-28 = assay: Antitumor activity against human SK-MEL-28 cells at 10 uM after 48 hrs by sulforhodamine B assay relative to control; settings: SK-MEL-28, 48 h, values are per cent of control; in short: as §1
EKVX = assay: Antitumor activity against human EKVX cells at 10 uM after 48 hrs by sulforhodamine B assay relative to control; settings: values are per cent of control; in short: as §3
MOLT-4 = assay: Antitumor activity against human MOLT4 cells at 10 uM after 48 hrs by sulforhodamine B assay relative to control; settings: MOLT-4, 48 h, values are per cent of control; in short: as §1
M14 = assay: Antitumor activity against human M14 cells at 10 uM after 48 hrs by sulforhodamine B assay relative to control; settings: M14, 48 h, values are per cent of control; in short: as §3
BT-549 = assay: Antitumor activity against human BT549 cells at 10 uM after 48 hrs by sulforhodamine B assay relative to control; settings: BT-549, 48 h, values are per cent of control; in short: as §3
SW-620 = assay: Antitumor activity against human SW620 cells at 10 uM after 48 hrs by sulforhodamine B assay relative to control; settings: SW-620, 48 h, values are per cent of control; in short: as §2
HOP-62 = assay: Antitumor activity against human HOP62 cells at 10 uM after 48 hrs by sulforhodamine B assay relative to control; settings: HOP-62, 48 h, values are per cent of control; in short: as §3
DU-145 = assay: Antitumor activity against human DU145 cells at 10 uM after 48 hrs by sulforhodamine B assay relative to control; settings: DU-145, 48 h, values are per cent of control; in short: as §3
[1] = Antitumor activity against human Hs 578T cells at 10 uM after 48 hrs by sulforhodamine B assay relative to control; settings: values are per cent of control; in short: as §3
MDA-MB-231 = assay: Antitumor activity against human MDA-MB-231 cells at 10 uM after 48 hrs by sulforhodamine B assay relative to control; settings: MDA-MB-231, 48 h, values are per cent of control; in short: as §3
A549 = assay: Antitumor activity against human A549 cells at 10 uM after 48 hrs by sulforhodamine B assay relative to control; settings: A549, 48 h, values are per cent of control; in short: as §3
IGROV-1 = assay: Antitumor activity against human IGROV1 cells at 10 uM after 48 hrs by sulforhodamine B assay relative to control; settings: IGROV-1, 48 h, values are per cent of control; in short: as §3
NCI/ADR-RES = assay: Antitumor activity against human NCI/ADR-RES cells at 10 uM after 48 hrs by sulforhodamine B assay relative to control; settings: values are per cent of control; in short: as §1
SNB-19 = assay: Antitumor activity against human SNB19 cells at 10 uM after 48 hrs by sulforhodamine B assay relative to control; settings: SNB-19, 48 h, values are per cent of control; in short: as §1
PC-3 = assay: Antitumor activity against human PC3 cells at 10 uM after 48 hrs by sulforhodamine B assay relative to control; settings: PC-3, 48 h, values are per cent of control; in short: as §1
NCI-H23 = assay: Antitumor activity against human NCI-H23 cells at 10 uM after 48 hrs by sulforhodamine B assay relative to control; settings: NCI-H23, 48 h, values are per cent of control; in short: as §1

| SMILES | growth, % of control at 10 µM (OVCAR-4) | growth, % of control at 10 µM (SK-MEL-2) | growth, % of control at 10 µM (OVCAR-5) | growth, % of control at 10 µM (NCI-H460) | growth, % of control at 10 µM (OVCAR-3) | growth, % of control at 10 µM (MDA-MB-468) | growth, % of control at 10 µM (T47D) | growth, % of control at 10 µM (SNB-75) | growth, % of control at 10 µM (NCI-H522) | growth, % of control at 10 µM (UO-31) | growth, % of control at 10 µM (SF-268) | growth, % of control at 10 µM (A498) | growth, % of control at 10 µM (U-251) | growth, % of control at 10 µM (MCF7) | growth, % of control at 10 µM (SK-MEL-28) | growth, % of control at 10 µM (EKVX) | growth, % of control at 10 µM (MOLT-4) | growth, % of control at 10 µM (M14) | growth, % of control at 10 µM (BT-549) | growth, % of control at 10 µM (SW-620) | other results |
| --- | --- | --- | --- | --- | --- | --- | --- | --- | --- | --- | --- | --- | --- | --- | --- | --- | --- | --- | --- | --- | --- |
| O=C(Nc1ccc(Cl)cc1)Nc1ccc(OCCCOc2ccc(NC(=O)Nc3ccc(Cl)cc3)cc2)cc1 | 110% | 118% | 94.6% | 103% | 112% | 114% | 106% | 92.2% | 91.6% | 68.8% | 125% | 107% | 103% | 103% | 111% | 95% | 118% | 96.7% | 102% | 104% | growth, % of control at 10 µM (HOP-62): 96.2%; growth, % of control at 10 µM (DU-145): 121%; growth, % of control at 10 µM [1]: 85.4%; growth, % of control at 10 µM (MDA-MB-231): 111%; growth, % of control at 10 µM (A549): 107%; growth, % of control at 10 µM (IGROV-1): 85.1%; growth, % of control at 10 µM (NCI/ADR-RES): 99.8%; growth, % of control at 10 µM (SNB-19): 108%; growth, % of control at 10 µM (PC-3): 93%; growth, % of control at 10 µM (NCI-H23): 96.5% |
| COc1ccc(NC(=O)Nc2ccc(OCCCOc3ccc(NC(=O)Nc4ccc(OC)cc4)cc3)cc2)cc1 | 109% | 108% | 88.4% | 96.8% | 116% | 91.1% | 83.6% | 101% | 98.3% | 71.4% | 103% | 144% | 89.8% | 55% | 204% | 86.7% | 95.5% | 95.5% | 88.1% | 118% | growth, % of control at 10 µM (HOP-62): 95.7%; growth, % of control at 10 µM (DU-145): 107%; growth, % of control at 10 µM [1]: 88.2%; growth, % of control at 10 µM (MDA-MB-231): 93.3%; growth, % of control at 10 µM (A549): 111%; growth, % of control at 10 µM (IGROV-1): 90.2%; growth, % of control at 10 µM (NCI/ADR-RES): 94.4%; growth, % of control at 10 µM (SNB-19): 94.5%; growth, % of control at 10 µM (PC-3): 108%; growth, % of control at 10 µM (NCI-H23): 94.5% |
| COc1ccc(NC(=O)Nc2ccccc2OCCCOc2ccccc2NC(=O)Nc2ccc(OC)cc2)cc1 | -67.2% | 65.8% | 46% | 17.7% | -11.4% | 22.6% | 9.2% | -34.8% | 63.7% | -20.7% | 50.7% | -9.3% | -50.9% | 28.2% | 45.7% | 2.2% | -5.8% | 61.4% | 81.2% | 0.7% | growth, % of control at 10 µM (HOP-62): 38.5%; growth, % of control at 10 µM (DU-145): 39.4%; growth, % of control at 10 µM [1]: 46.4%; growth, % of control at 10 µM (MDA-MB-231): 34%; growth, % of control at 10 µM (A549): -80%; growth, % of control at 10 µM (IGROV-1): 4.9%; growth, % of control at 10 µM (NCI/ADR-RES): 59.8%; growth, % of control at 10 µM (SNB-19): 47.6%; growth, % of control at 10 µM (PC-3): -36.5%; growth, % of control at 10 µM (NCI-H23): 2.8% |
